# Measured values of several laboratories.
# Lines come from different studies, so protocols differ.
# Matrix: plasma
SMILES,species,route,dose,notes,AUC(0-t)
COc1nc(-c2cccc(-c3ccccc3)c2C)ccc1CNCCNC(=O)CCCCCCCCCCC(=O)N1CCN(CCNC(=O)c2cc3c(=O)n4cccc(C)c4nc3n(CCc3cccs3)c2=N)CC1,male Sprague-Dawley rat,oral,40 mg/kg,,257 ng·h/mL
O=C1CCC(N2Cc3cc(C4CCN(Cc5ccccc5)CC4)ccc3C2=O)C(=O)N1 (stereo not shown),male Sprague-Dawley rat,intravenous,1 mg/kg,,309 ng·h/mL
COc1cc(-c2cc(C(C)=O)n3ccccc23)c(OC)cc1Cn1ccnc1,male Sprague-Dawley rat,intravenous,5 mg/kg,,4280 ng·h/mL
CC(=O)O[C@@H]1CC[C@@]2(C)[C@@H](CC[C@]3(C)[C@@H]2C(=O)C=C2[C@@H]4[C@@H](C)[C@H](C)CC[C@]4(C)CC[C@]23C)[C@@]1(C)C(=O)O,female Wistar rat,oral,1 mg/kg,single dose,40900 ng·h/mL
CCCCC(=O)Nc1ccc(-c2ccc3ncn(CCC)c(=O)c3c2)cn1,male rat,intravenous,2.5 mg/kg,,2560 ng·h/mL
CCCc1nc2c(C)cc(-c3nc4ccccc4n3C)cc2n1Cc1ccc(-c2ccccc2C(=O)O)cc1,male Sprague-Dawley rat,oral,8 mg/kg,single dose,1940 ng·h/mL
CC(=O)c1c(C)c2cnc(Nc3ccc(N4CCNCC4)cn3)nc2n(C2CCCC2)c1=O,male Sprague-Dawley rat,intravenous,5 mg/kg,,1900 ng·h/mL
COc1ccc(N(Cc2csc(-c3ccccc3)n2)C(=O)CCCCCC(=O)NO)cc1,female Sprague-Dawley rat,oral,30 mg/kg,,18.4 ng·h/mL
Cc1ccc2c(c1)C(=O)[C@]1(O)CCN(c3ccc4nc(C)ccc4c3)C1=N2.Cl,female rat,subcutaneous,40 mg/kg,"multiple doses, once daily",17 µM·h
C[C@H]1Oc2cc(cnc2N)-c2c(nn(C)c2C#N)CN(C)C(=O)c2ccc(F)cc21,male Sprague-Dawley rat,oral,50 mg/kg,single dose,24800 ng·h/mL
C=CC(=O)N1CCC[C@@H](n2nc(-c3ccc(Oc4ccccc4)cc3)c3c(N)ncnc32)C1,rat,oral,40 mg/kg,,304 ng·h/mL
C[C@H]1[C@@H](O)O[C@@H]2O[C@@]3(C)CC[C@H]4[C@H](C)CC[C@@H]1[C@@]24OO3,male Sprague-Dawley rat,oral,10 mg/kg,,234 ng·h/mL
C=CC(=O)N1CCC([C@@H]2CCNc3c(C(N)=O)c(-c4ccc(Oc5ccccc5)cc4)nn32)CC1,Sprague-Dawley rat,oral,16 mg/kg,,1450 ng·h/mL
Cn1c(=O)c2[nH]cnc2n(C)c1=O,male Sprague-Dawley rat,intravenous,11.25 mg/kg,,24900 ng·h/mL
CONC(=O)c1cccc2c1cc(C)n2-c1nc2c(c(NCc3ccccc3)n1)CCCN2,male Sprague-Dawley rat,oral,10 mg/kg,single dose,23.8 ng·h/mL
Nc1ccn([C@@H]2O[C@H](CO)[C@@H](O)C2(F)F)c(=O)n1,male Sprague-Dawley rat,intravenous,5 mg/kg,,160000 ng·h/mL
